Data on 3 molecules can be found in ChEMBL document CHEMBL1149165, “Significant differences in biological parameters between prodrugs cleavable by carboxypeptidase G2 that generate 3,5-difluoro-phenol and -aniline nitrogen mustards in gene-directed enzyme prodrug therapy systems” (J Med Chem, 2004).

The subject of one data set is MDA-MB-361. Nature of the data set: Ratio of the IC50 in thebeta-Gal- and CPG2-expressing cell line. In kind it is functional, Homo sapiens. The gist of the method: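 Degree of activation: IC50 in β-Gal-expressing MDA MB 361 cells divided by IC50 in stCPG2(Q)3-expressing cells. Both IC50s are from sulforhodamine-B regrowth assays after two-stage prodrug exposure, fitted to a log dose-effect sigmoid.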

The nature of data set [1]: The chemical half-life by HPLC. In kind it is ADME. The gist of the method: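 10 mM DMSO stocks diluted 100-fold to 100 µM in 100 mM Tris-HCl pH 7.3 with 260 µM ZnCl₂. Remaining parent measured over time by isocratic reverse-phase HPLC (phenyl column, 0.1% TFA with 65-85% methanol, 250-275 nm), using repeat or delayed injections. Half-life from one-phase exponential decay fit, maximum 1 and minimum 0.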

Substrate in data set [2]: O=C(O)CCC[C@H](NC(=O)Nc1cc(F)c(N(CCCl)CCCl)c(F)c1)C(=O)O
Nature of the data set: Michaelis-Menten constant towards carboxypeptidase G2 enzyme. Conditions: Pseudomonas aeruginosa. The gist of the method: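 CPG2 (50 mU) with prodrug at 5-50 µM in 5 µM steps, diluted from DMSO concentrates into 100 mM Tris-HCl pH 7.3 with 260 µM ZnCl₂, 37 °C. Remaining prodrug measured by isocratic reverse-phase HPLC (phenyl column, 0.1% TFA/methanol, 250-275 nm) at 0, 5, 10, 15 and 20 min.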

As for `CS(=O)(=O)OCCN(CCCl)c1c(F)cc(OC(=O)N[C@@H](CCCC(=O)O)C(=O)O)cc1F`, the Degree of activation with MDA-MB-361 came to 0.9 fold.
The term half-life denotes how long it takes for the measured level to halve. In the case of `O=C(O)CCC[C@H](NC(=O)Oc1cc(F)c(N(CCCl)CCCl)c(F)c1)C(=O)O`, in data set [1], the half-life was 45 min.

B1: Carboxypeptidase G2 (Pseudomonas aeruginosa (strain ATCC 15692 / PAO1 / 1C / PRS 101 / LMG12228)), Q9I056 (protein)
chain: MHARRLPRLLPLALAFLLSPAAFAADTPAAELLRQAEAERPAYLDTLRQLVAVDSGTGQAEGLGQLSALLAERLQALGAQVRSAPATPSAGDNLVATLDGTGSKRFLLMIHYDTVFAAGSAAKRPFREDAERAYGPGVADAKGGVAMVLHALALLRQQGFRDYGRITVLFNPDEETGSAGSKQLIAELARQQDYVFSYEPPDRDAVTVATNGIDGLLLEVKGRSSHAGSAPEQGRNAILELSHQLLRLKDLGDPAKGTTLNWTLARGGEKRNIIPAEASAEADMRYSDPAESERVLADARKLTGERLVADTEVSLRLDKGRPPLVKNPASQRLAETAQTLYGRIGKRIEPIAMRFGTDAGYAYVPGSDKPAVLETLGVVGAGLHSEAEYLELSSIAPRLYLTVALIRELSAD
What is called Km is the concentration of substrate that gives half-maximal velocity. For B1, the Km in data set [2] was determined as 7.7 µM.
